# NPY-Y1 antag = NPY-Y1 (human) receptor antagonism. P25929. HEK293-CNG Y1 cells, membrane potential fluorescence; NPY at EC95, then isoproterenol. inhibition, % at 3.6 µM. 200,000 tested, 1% active;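 active = inhibition above the campaign mean inhibition of all tested compounds plus 3 SD, cut at about 20% in these data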;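 note: 0% = DMSO wells given NPY plus isoproterenol and 100% = isoproterenol alone without NPY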
#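 Material: HEK293 cells co-expressing NPY Y1 receptor and cyclic-nucleotide gated channel. Timing: compound incubation 1 h at room temperature, readout 45 min post-stimulation. Signal: fluorescence, membrane potential probe.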
# NPY1 pot ag = potentiators or agonists of human neuropeptide Y receptor Y1 | P25929 | NPY-Y1 expressing cells, potentiator/agonist activation | activation, % at 3.6 µM | 220,000 tested, 0.37% active | AID 1304; in the data active = activation above about 33%, passing the limit was not always enough;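 note: cells stimulated with NPY at EC10 then isoproterenol at EC100; 0% = low agonist plus stimulus and 100% = saturating agonist plus stimulus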
# NPY-Y2 PAM-ag = human NPY-Y2 potentiation or agonism, primary screen | cells expressing NPY-Y2, potentiator/agonist read-out | activation, % at 3.6 µM | 220,000 tested, 0.45% active | AID 1359; in the data active = activation above about 27%;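 note: cells stimulated with NPY near EC25 plus isoproterenol at EC100; 0% = vehicle plus submaximal agonist and 100% = vehicle plus saturating agonist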
# Target sequence (P49146 whole entry, looked up): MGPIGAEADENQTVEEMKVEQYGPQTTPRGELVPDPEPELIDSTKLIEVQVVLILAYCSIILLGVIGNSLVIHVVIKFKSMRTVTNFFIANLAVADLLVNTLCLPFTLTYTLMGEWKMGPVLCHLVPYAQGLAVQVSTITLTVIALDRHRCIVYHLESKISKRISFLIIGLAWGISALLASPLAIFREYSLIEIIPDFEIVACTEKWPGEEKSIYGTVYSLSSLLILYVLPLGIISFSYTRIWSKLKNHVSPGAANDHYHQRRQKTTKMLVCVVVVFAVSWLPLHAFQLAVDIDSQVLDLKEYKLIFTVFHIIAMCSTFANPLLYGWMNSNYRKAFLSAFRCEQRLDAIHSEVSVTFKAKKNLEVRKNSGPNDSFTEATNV
# NPY Y2 blocker = blocks the human neuropeptide Y Y2 receptor; AID 793; inhibition, % at 2.7 µM; NPY-Y2 expressing cells, antagonist mode; 140,000 tested, 0.99% active; P49146; in the data active = inhibition above about 17%;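 note: 0% = vehicle with agonist challenge and 100% = reference antagonist with challenge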
# NPY1 antag ctr = counter-screen for NPY-Y2 antagonists: human NPY-Y1 antagonism. shares compounds with NPY Y2 blocker. cell-based NPY-Y1 antagonism counterscreen. inhibition, % at 3.6 µM. 710 tested, 19% active. AID 1256;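 note: cells challenged with NPY then isoproterenol with cAMP sensed through a CNG channel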
# NPY-Y2 ant conf = human NPY-Y2 antagonism, confirmation | HEK293 NPY-Y2 CNG channel, membrane potential fluorescence | inhibition, % at 2.8 µM | 710 tested, 32% active | shares compounds with NPY Y2 blocker;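 active = mean inhibition of triplicate wells above the hit cutoff set in the primary screen, cut at about 17% in these data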;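 note: 0% = DMSO with NPY challenge and 100% = BIIE0246 high control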
# NPY-Y1 ant conf = human NPY-Y1 antagonism, confirmation; shares compounds with NPY-Y1 antag; HEK293-CNG NPY-Y1, membrane potential fluorescence, cAMP; NPY challenge against isoproterenol-raised cAMP; inhibition, % at 3.6 µM; 1,200 tested, 21% active;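 note: 0% = vehicle with agonist plus stimulus and 100% = stimulus alone without agonist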
# NPY2 antag ctr = human NPY-Y2 antagonism in NPY-Y1 counter-screen; shares compounds with NPY-Y1 antag; inhibition, % at 3.6 µM; 1,200 tested, 28% active; HEK293 NPY-Y2 CNG membrane potential fluorescence; cells given NPY, then isoproterenol; in the data active = inhibition above about 17%;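 note: 0% = DMSO with agonist challenge and 100% = reference antagonist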
# The depositor's hits bear a star; x = no result shown. The list is not random: actives were taken first. Their share in the collection is about 1.8%. Cut-off read from the data, not from the text of the source, unless noted: active = inhibition above about 20%; inactive = the rest.
SMILES,NPY-Y1 antag,NPY1 pot ag,NPY-Y2 PAM-ag,NPY Y2 blocker,NPY1 antag ctr,NPY-Y2 ant conf,others
Cc1ccsc1-c1nc(CSCC(=O)NCc2ccc3c(c2)OCO3)c(C)o1,21*,-5,-16,4,x,x,NPY-Y1 ant conf=11;NPY2 antag ctr=8
CCN1CCN(c2c(Cl)cccc2NC(=O)c2ccc([N+](=O)[O-])cc2)CC1,8,22,-11,x,x,x,
Cc1cc(Oc2ccccc2)nc(NCc2ccccc2)n1,12,-22,-23,20*,11,4,
Cc1ccc(SCCC(=O)OCC(=O)Nc2ccc(S(N)(=O)=O)cc2)cc1,x,-43,-16,x,x,x,
COc1ccc(Cl)cc1NC(=O)C1CSC(c2ccncc2)=N1 (centres undefined),0,-37,-3,3,x,x,
Cc1ccc(C(=O)c2cc([N+](=O)[O-])ccc2N2CCOCC2)c(C)c1,34*,-4,-8,3,x,x,NPY-Y1 ant conf=6;NPY2 antag ctr=22*
CO/N=C(/CS(=O)Cc1ccc(Cl)cc1)c1ccc(Cl)cc1 (centres undefined),14,5,-16,18*,10,3,
CCOC(=O)c1ccc(CNC(=O)CSc2nnnn2-c2ccc(Cl)cc2)o1,20*,-9,-14,8,x,x,NPY-Y1 ant conf=10;NPY2 antag ctr=12
CC(C)c1cccc(OCCCCN(C)C)c1,8,14,-15,x,x,x,
COc1ccc(C(C(=O)NC2CCCC2)N(CC2CCCO2)C(=O)Cc2cccs2)cc1OC (centres undefined),4,-2,3,x,x,x,
Cc1ccc(S(=O)(=O)NC(=O)CSc2nc3ccccc3s2)cc1,13,-21,-25,20*,12,14,
CCOC(=O)c1c(C)oc2ccc(NS(=O)(=O)c3ccc4c5c(cccc35)C(=O)N4)cc12,10,-45,-14,27*,5,14,
CC(C)CC(c1nnnn1Cc1ccco1)N1CCN(C2CCCC2)CC1 (centres undefined),10,-27,-21,19*,7,4,
COC(=O)c1c(C)oc2ccc(N(C(=O)c3ccncc3)S(=O)(=O)c3ccc4ccccc4c3)cc12,3,-18,-31,23*,19,31*,
O=C(NC1CCCCC1)C(c1ccccc1)N(Cc1ccc2c(c1)OCO2)C(=O)c1cnsn1 (centres undefined),12,-43,-11,26*,16,12,
CC(=C\C(=O)O)/C(=C/c1ccc(C)o1)C(=O)O,4,-8,7,2,x,x,
CC(C)c1onc(C(=O)NCc2ccccc2)c1[N+](=O)[O-],-2,-7,4,0,x,x,
Cc1ccc(C(C(=O)NC2CCCCC2)N(Cc2ccco2)C(=O)Cc2c[nH]c3ccccc23)o1 (centres undefined),14,-5,-5,19*,13,11,
O=C(NCc1ccco1)C(c1ccccc1)N(C(=O)Cc1cccs1)c1ccccc1F (centres undefined),22*,7,-1,13,x,x,NPY-Y1 ant conf=2;NPY2 antag ctr=3
CSc1ccc(-c2nc3cnccn3c2Nc2ccc3c(c2)OCO3)cc1,28*,13,17,12,x,x,NPY-Y1 ant conf=16;NPY2 antag ctr=5
COc1ccccc1C(=O)C1CCCN(Cc2cn[nH]c2C2CCCCC2)C1 (centres undefined),-1,-25,-8,x,x,x,
Cc1cc(C)c(S(=O)(=O)Nc2ccnc(-c3cccnc3)n2)c(C)c1,-1,7,7,x,x,x,
COC(=O)c1c(NC(=O)C2COc3ccccc3O2)sc2c1CCN(Cc1ccccc1)C2 (centres undefined),22*,-17,-28,15,x,x,NPY-Y1 ant conf=31*;NPY2 antag ctr=24*
COc1ccccc1NC1C=CS(=O)(=O)C1 (centres undefined),-3,9,8,2,x,x,
Cc1cc(C)cc(NC(=S)NN)c1,-1,7,-12,x,x,x,
SMILES,NPY-Y1 antag,NPY1 pot ag,NPY-Y2 PAM-ag,NPY Y2 blocker,NPY1 antag ctr,NPY-Y2 ant conf,others
O=C(Nc1ccc(Cl)cc1)c1csc(-c2ccccc2)n1,20,-50,-45,20*,20,23*,
CC(C)CCn1c(Cl)nc2c1c(=O)n(C)c(=O)n2C,-3,-4,8,3,x,x,
COc1ccc(-c2nnc(SCc3ccccc3F)o2)cc1,22*,-20,-4,6,x,x,NPY-Y1 ant conf=9;NPY2 antag ctr=11
CCN1C(=O)C2(C(C#N)=C(N)Oc3n[nH]c(C(C)C)c32)c2ccccc21 (centres undefined),2,-15,-25,2,x,x,
Cc1ccc(Cl)cc1N1CCN(C(c2cccnc2)c2nnnn2C2CCCCC2)CC1 (centres undefined),-1,10,7,1,x,x,
NC(=O)NC(=O)COC(=O)c1ccccc1OCc1ccc(F)cc1,x,15,0,x,x,x,
COc1ccc(CNC(=O)C(=O)NCC2OCCN2S(=O)(=O)c2cccs2)cc1 (centres undefined),-3,-5,-4,3,x,x,
Cc1ccc(-c2cc(C(F)F)n3ncc(C(=O)N4CCN(c5ccccn5)CC4)c3n2)cc1,6,-28,-7,20*,19,17,
CCC(Oc1ccccc1)C(=O)NCc1ccc(S(N)(=O)=O)cc1 (centres undefined),-2,-2,-13,-1,x,x,
CCCCCC(=O)Nc1nc(C)c(-c2csc(Nc3ccc(Cl)cc3)n2)s1,8,-9,10,4,x,x,
Brc1ccc(CSc2nnc(-c3ccccn3)n2Cc2ccco2)cc1,19,-23,-6,24*,20,26*,
Cc1ccc(CNC(=O)c2cn(C3CCCCC3)c(=O)c3c2c2ccccc2n3C)o1,3,-6,-3,20*,5,4,
O=C(NCc1cccs1)C1CC(c2ccc(Cl)cc2)=NO1 (centres undefined),0,-13,-10,x,x,x,
COc1ccc(CCNC(=O)CSc2nc(O)c(CC(C)C)c(=O)[nH]2)cc1OC,-2,4,6,17*,2,2,
Cc1cc([N+](=O)[O-])cc(C)c1OCC(=O)N/N=C/c1ccc(OC(=O)c2ccccc2)cc1,-2,-4,4,20*,3,17,
Cc1cc(Br)cn2cc(C(=O)O)nc12,3,14,3,x,x,x,
O=C(O)CC1(CC(=O)NCc2csc(-c3cccs3)n2)CCCCC1,x,-2,-18,x,x,x,
Cc1ccccc1/C=C/c1nc2ccccc2c(=O)n1CCc1ccccc1,2,-10,5,23*,18,29*,
CCC(c1nnnn1C(C)(C)C)N1CCN(c2cc(Cl)ccc2C)CC1 (centres undefined),25*,-18,-24,11,x,x,NPY-Y1 ant conf=14;NPY2 antag ctr=14
C=CCc1ccc(OCC(O)CO)c(OC)c1 (centres undefined),2,8,12,0,x,x,
CCCSc1nc(-n2ncc(C#N)c2N)c2c3c(sc2n1)CCC(C)C3 (centres undefined),21*,-54,-28,12,x,x,NPY-Y1 ant conf=6;NPY2 antag ctr=11
CCC(=O)N1CCN(c2ccc(Cl)cc2NC(=O)Cc2ccccc2)CC1,19,-10,10,21*,12,15,
COc1ccc(-c2noc(CCCOc3ccccc3)n2)cc1OC,25*,-39,-27,13,x,x,NPY-Y1 ant conf=13;NPY2 antag ctr=13
CCCC(=O)Nc1nnc(SCC(=O)N2CCN(c3ccccc3)CC2)s1,x,-4,7,x,x,x,
COc1cccc(Nc2ccc(C(=O)O)cc2[N+](=O)[O-])c1,1,-2,3,3,x,x,
Cc1cc(NC(=O)c2cc(-c3ccc(C)s3)nc3ccccc23)no1,4,-18,-28,6,x,x,
CC(=O)Nc1ccccc1N(C)S(=O)(=O)c1ccc(C)cc1,0,0,4,0,x,x,
CCOC(=O)C1(CCOc2ccccc2)CCN(Cc2ccncc2)CC1,1,6,3,x,x,x,
